Screening data (PubChem)
SDO1 yeast rescue – compounds rescuing growth of sdo1-depleted yeast, bone marrow failure model; S. cerevisiae sdo1-depleted JHY4D growth rescue, OD600 30 h; active compounds read high; pdr5 snq2 efflux-pump mutant strain; z-score at 10 µM; actives 0.21% (n = 140,000); AID 817;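 active = z-score above 3 at both the 24 hr and the 30 hr optical density reads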;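 note: z-score against mean and SD of all compound wells on the same plate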
BB579 growth dn – reduces growth of yeast BB579 in restrictive medium; S. cerevisiae BB579 growth, OD615, 48 h; inhibition, % at 10 µM; actives 0.51% (n = 140,000);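 active = inhibition above a set limit, 3 SD over the mean compound inhibition, cut at about 44% in these data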
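System: DeaD yeast strain BB579; buffer or medium: CSMM-D dextrose restrictive medium; technique: OD at 615 nm; schedule: 4 h cell preincubation, 48 h compound exposure, 30 °C humidified; doses: single 10 µM dose; controls: amphotericin B 10 µg/mL, positive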
RAM network inh – blocks the yeast RAM network | inhibition, % at 50 µM | AID 868 | S. cerevisiae dse1pr::URA3 reporter, 5-FOA growth OD615, 2 d; analog-sensitive cbk1-as2 kinase mutant strain | actives 1.8% (n = 190,000);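 active = inhibition above a set limit, 3 SD over mean compound inhibition, cut at about 8.4% in these data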;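 note: 0% = DMSO-only wells with no growth and 100% = 10 µM 1-NA-PP1 full growth; inhibition rescues growth on 5-FOA so higher OD means more RAM inhibition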
Yeast lifespan up – extends the lifespan of yeast. S. cerevisiae growth with nicotinamide, OD615; deaD strain in restrictive glucose medium. inhibition of the nicotinamide effect, % at 10 µM. actives 0.68% (n = 130,000). AID 775;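 active = inhibition above a set limit, placed 3 SD over the median of all compounds, cut at about 26% in these data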;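 note: 0% = nicotinamide-treated wells and 100% = cells grown without nicotinamide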
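assay system = DeaD-strain S. cerevisiae | buffer or medium = restrictive glucose medium | reagent = 1.5 mM nicotinamide | compound = 10 µM single point, 0.25% DMSO | incubation = 48 h compound exposure at 30 °C, humidified | signal = OD615 measurement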
Active calls of the source: *; x = no result shown; ! = not active in a repeat. In the library only some 2.7% were active in any assay of this set; here they are far more common.

SMILES	SDO1 yeast rescue	BB579 growth dn	RAM network inh	Yeast lifespan up
CCSc1cc(N2CCOCC2)nc(-c2ccc(Cl)cc2)n1	-1.1	-27	11*	4
O=C(CCCCn1c(=O)c2ccccc2n(Cc2ccccc2)c1=O)NC1CCN(Cc2ccccc2)CC1	x	x	1	x
Cc1cc(C)cc(NS(=O)(=O)c2cnc(Cl)c(Cl)c2)c1	-1.6	76*	-1	-18
O=C(CSc1ccccc1)Nc1cc(S(=O)(=O)N2CCOCC2)ccc1N1CCOCC1	x	x	2	x
CCOC(=O)C(C)Oc1ncnc2cccc(F)c12 (stereo not drawn)	x	x	0	x
O=C(N/N=C/c1coc2ccccc2c1=O)c1cn(-c2ccccc2)nc1-c1ccccc1	-0.21	-45	3	28*
O=C1c2cccc3c(Cl)ccc(c23)C(=O)N1O	-1	82*	0	-10
CN(C)c1ccc(/C=C/C=C2/SC(=S)N(c3ccccc3)C2=O)cc1	-1.4	-64	11*	17
CC(C)(C)C1=CC(=O)C(=O)C(C(C)(C)C)=C1	-1.1	-44	2	40*
O=C1c2ccccc2C(=O)N1OCc1ccccc1	-0.54	-7	1	72*
Cc1nc2c3ccccc3nc(NNC(=O)CCC(=O)NCCC(C)C)n2n1	-0.01	-18	9.2*	0
CCC(=O)Nc1ccc(NC(=O)CSc2nnc(-c3ccc(O)cc3)n2CC2CCCO2)cc1 (stereo not drawn)	x	x	1	x
CCCCCCCN1C2=NCCCN2c2ccccc21	x	x	1	x
N#CC1(Cc2ccc([N+](=O)[O-])cc2)c2ccccc2C=CN1C(=O)c1ccccc1 (stereo not drawn)	-0.85	-27	5	-7
Cc1cc(C)cc(OCc2nnc(SCC(=O)c3ccccc3)o2)c1	-0.49	-58	8	-12
CC(C)c1ccc(S(=O)(=O)Nc2ccc(SC(F)F)cc2)cc1	-2.1	-47	5	3
Nc1oc2ccc(F)cc2c(=O)c1C=O	1.1	-31	-1	27*
CCOC(=O)C(=Cc1ccc(F)cc1)C(=O)OCC	-1	-48	1	78*
COc1ccc(NC(=O)CC2S/C(=N\c3nccs3)N(C)C2=O)cc1 (stereo not drawn)	x	x	4	x
O=C(Nc1ccc(Cl)cc1)ON=C1CCCC1	-1.3	99*	-1	-10
CCNc1oc(-c2cccc3ccccc23)nc1C#N	-1.2	-34	6	-7
COc1ccc(OCc2nnc(SCC(N)=O)n2-c2ccccc2OC)cc1	-0.67	0	0	-8
O=C(CN1CCC(n2nnc3cc(C(F)(F)F)ccc32)CC1)N1CCc2ccccc21	-0.16	-29	1	40*
CCCCCCCCCCCCCCCC[n+]1ccc(/C=N/O)cc1	-1.5	100*	2	-13
NC(=O)COC(=O)c1ccccc1OCc1ccccc1Cl	x	x	5	x
SMILES	SDO1 yeast rescue	BB579 growth dn	RAM network inh	Yeast lifespan up
CCN(CC(=O)N1CCN(c2ccccc2)CC1)S(=O)(=O)c1ccc(C)cc1	0.05	-2	1	3
Cc1ccc(S(=O)(=O)NCC(=O)NCC(=O)OCC(=O)N2CC(=O)Nc3ccccc32)cc1C	x	x	0	x
CCNC(=O)NC(=O)C(C)On1nnc2ccc(S(=O)(=O)N(CC)CC)cc21 (stereo not drawn)	1.4	-38	5	28*
c1ccc(N(c2ccccc2)c2nc(-n3ccnc3)nc(-n3ccnc3)n2)cc1	-2.8	92*	1	-12
CCC1CCC(C(=O)NNC(=O)c2cc(-c3ccco3)[nH]n2)CC1 (stereo not drawn)	x	x	4	x
COc1cccc(OC)c1C(=O)NNC(=O)c1cccc(COc2ccc3c(c2)CCC3)c1	-0.95	-77	1	6
Cc1[nH]n(-c2ccccc2)c(=O)c1C(c1cccc([N+](=O)[O-])c1O)c1c(C)[nH]n(-c2ccccc2)c1=O	0.09	-1	5	2
Cc1sc2ncnc(N/N=C/c3ccc(O)cc3)c2c1C	0.53	-21	-1	-2
CCCn1nnnc1NCc1c(F)cccc1Cl	x	x	4	x
O=C(COC(=O)/C=C/c1cccc(Br)c1)NCCC1=CCCCC1	-0.22	-35	9.8*	9
CCCN(CCC)C(=O)CSc1nc2c(sc(=S)n2-c2ccc(OCC)cc2)c(=O)[nH]1	x	x	5	x
CC(C)(C)c1nnc(N/N=C/c2cc(Br)ccc2O)n(N)c1=O	-0.28	53*	0	-1
CCCCCC1CCC(c2n[nH]c(=S)n2C)CC1 (stereo not drawn)	x	x	4	x
CC(C)(C)C(=O)O/N=C1/C(=O)N(c2ccccc2)c2ccccc21	-2.1	67*	3	-15
N#Cc1c(-c2ccco2)cc(C2CC2)nc1SCC(=O)c1ccccc1	0.69	-29	8.7*	-10
CCN(c1ccccc1)S(=O)(=O)c1ccc(Cl)c(NC(=O)CSc2nnc(C)s2)c1	x	x	5	x
CCCCCCCCCCCCCCCC[n+]1ccc(C(N)=O)cc1	-1.4	100*	-1	-13
CC12CN3CC(C)(CN(C1)C3c1ccc(Br)cc1O)C2 (stereo not drawn)	-0.52	-44	1	33*
CCOC(=O)c1c(NC(=O)CSc2nc3ccccc3o2)sc(C)c1C	-0.68	-55	7	-3
O=C(c1ccc(Cn2c(=S)[nH]c3ccc(N4CCOCC4)cc3c2=O)cc1)N1CCN(c2ccc(F)cc2)CC1	x	x	4	x
COC(=O)c1ccc(COc2ccccc2/C=C(\C#N)C(=O)Nc2ccc(C)cc2)cc1	-0.87	-31	4	6
Cc1nn2c(-c3ccco3)nnc2c2ccccc12	-2	88*	3	-12
Oc1ccc(Br)cc1C=Nc1ccc2c3c(cccc13)CC2	-0.83	-84	10*	16
O=C(Cc1ccccc1)c1nnc(-c2ccccc2)o1	x	x	2	x
CCOC(=O)C1(CC2CC2)CCN(Cc2cnc(-c3ccc(OC)cc3)nc2)CC1	x	x	1	x
SMILES	SDO1 yeast rescue	BB579 growth dn	RAM network inh	Yeast lifespan up
CCCc1cc(=O)[nH]c(SCC(=O)Nc2cc(C)on2)n1	x	x	0	x
COc1ccc2c(=O)c3c(=O)n(Cc4ccco4)c(-c4ccc(C)cc4)nc3oc2c1	-1.2	-38	7	47*
O=C(COC(=O)Cn1cnc2ccccc21)Nc1cccc(S(=O)(=O)N2CCOCC2)c1	x	x	3	x
CN1CCN(CC(=O)N2CCn3c4c(c5cc(C6CCCCC6)ccc53)CCCC42)CC1 (stereo not drawn)	-2.9	100*	-2	-23
Cn1c2c(c(O)c(-c3ccccc3)c1=O)C(=O)CC(C)(C)C2	-0.12	-37	2	-1
S=c1nc(-c2sccc2OCc2ccc(Cl)cc2Cl)[nH][nH]1	x	x	5	x
COC(=O)c1ccc2c(c1O)C(=O)c1ccccc1C2=O	-2	67*	0	-11
NC(=O)NC(=O)COC(=O)c1ccc(Cl)c(S(=O)(=O)N(Cc2ccccc2)c2ccc(Cl)cc2)c1	-1.2	-44	10*	-1
